“And” between values parts separate entries of the source, which are not always exact repeats. Equal entries are not always repeated.
Columns and labels:
[1] = biological target: Aldo-keto reductase family 1 member B1 (Rattus norvegicus) (UniProt P07943); assay: In vitro inhibitory activity against aldose reductase of rat lens at 10E-6 M concentration
Summary of the method: (§1)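 Aldose reductase was prepared from lenses quickly removed from euthanized Fischer-344 rats of both sexes. Compounds were dissolved in 0.2 M NaHCO3. Activity was followed spectrophotometrically as NADPH oxidation. Runs were done in triplicate, and values are means with standard error from three determinations.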

[2] = biological target: Aldo-keto reductase family 1 member B1 (Rattus norvegicus) (UniProt P07943); assay: In vitro inhibitory activity against aldose reductase of rat lens at 10E-7 M concentration; summary of the method: as §1
[3] = biological target: Aldo-keto reductase family 1 member B1 (Rattus norvegicus) (UniProt P07943); assay: In vitro inhibitory activity against aldose reductase of rat lens at 10E-8 M concentration; summary of the method: as §1
[4] = biological target: T1, Albumin (Bos taurus, UniProt P02769); assay: Formation of DNPH-reactive carbonyl groups in bovine serum albumin exposed to fructose (1 mM); p<0.01; type: functional; details: cattle
Summary of the method: (§2)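 Bovine serum albumin (fraction V, essentially fatty acid free) was incubated with fructose for 28 days. Compounds were added as potassium salts dissolved in water. Data are means ± SD with the number of samples given. Significance versus control was assessed by Student's t test.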

[5] = biological target: T1, Albumin; assay: Formation of DNPH-reactive carbonyl groups in bovine serum albumin exposed to fructose (2.5 mM); p<0.001; type: functional; details: cattle; summary of the method: as §2
[6] = biological target: T1, Albumin; assay: Formation of DNPH-reactive carbonyl groups in bovine serum albumin exposed to fructose (5 mM); not detectable.; type: functional; details: cattle, 5000 µM; summary of the method: as §2
[7] = biological target: T1, Albumin; assay: In vitro ability to inhibit the irreversible modification of the model protein albumin in the presence of fructose as glycating agent (1 mM); summary of the method: as §2
[8] = biological target: T1, Albumin; assay: In vitro ability to inhibit the irreversible modification of the model protein albumin in the presence of fructose as glycating agent (2.5 mM); summary of the method: as §2
[9] = biological target: T1, Albumin; assay: In vitro ability to inhibit the irreversible modification of the model protein albumin in the presence of fructose as glycating agent (5 mM); summary of the method: as §2
[10] = biological target: T1, Albumin; assay: Glycation-induced fluorescence changes of bovine serum albumin when exposed to fructose (1 mM); p<0.01; type: functional; details: cattle; summary of the method: as §2
[11] = biological target: T1, Albumin; assay: Glycation-induced fluorescence changes of bovine serum albumin when exposed to fructose (2.5 mM); p<0.001; type: functional; details: cattle; summary of the method: as §2
[12] = biological target: T1, Albumin; assay: Glycation-induced fluorescence changes of bovine serum albumin when exposed to fructose (5 mM); p<0.001; type: functional; details: cattle; summary of the method: as §2
[13] = biological target: Aldo-keto reductase family 1 member B1 (Rattus norvegicus) (UniProt P07943); assay: In vitro inhibitory activity against aldose reductase of rat lens at 10E-5 M concentration; summary of the method: as §1
[14] = biological target: T1, Albumin; assay: Formation of DNPH-reactive carbonyl groups in bovine serum albumin exposed to fructose; p<0.001; type: functional; details: cattle; summary of the method: as §2
[15] = biological target: T1, Albumin; assay: Glycation-induced fluorescence changes of bovine serum albumin when exposed to fructose (1 mM); p<0.001; type: functional; details: cattle; summary of the method: as §2
[16] = biological target: T1, Albumin; assay: Formation of DNPH-reactive carbonyl groups in bovine serum albumin exposed to fructose (2.5 mM); not detectable.; type: functional; details: cattle; summary of the method: as §2
[17] = biological target: T1, Albumin; assay: Formation of DNPH-reactive carbonyl groups in bovine serum albumin exposed to fructose (5 mM); not detectable; type: functional; details: cattle; summary of the method: as §2
[18] = biological target: T1, Albumin; assay: Formation of DNPH-reactive carbonyl groups in bovine serum albumin exposed to fructose (1 mM); not detectable; type: functional; details: cattle; summary of the method: as §2
[19] = biological target: Aldo-keto reductase family 1 member B1 (Homo sapiens, UniProt P15121); assay: (§3) Inhibitory activity against aldose reductase enzyme
[20] = biological target: T1, Albumin; assay: Formation of DNPH-reactive carbonyl groups in bovine serum albumin exposed to fructose (1 mM); p<0.001; type: functional; details: cattle; summary of the method: as §2
[21] = biological target: T1, Albumin; assay: Formation of DNPH-reactive carbonyl groups in bovine serum albumin exposed to fructose; not detectable.; type: functional; details: cattle; summary of the method: as §2
[22] = biological target: Aldo-keto reductase family 1 member B1 (Rattus norvegicus, UniProt P07943); assay: as §3; summary of the method: as §1
[23] = biological target: Aldo-keto reductase family 1 member B1 (Rattus norvegicus) (UniProt P07943); assay: In vitro inhibitory activity against aldose reductase of rat lens at 10E-9 M concentration; summary of the method: as §1

T1 sequence (P02769 whole entry): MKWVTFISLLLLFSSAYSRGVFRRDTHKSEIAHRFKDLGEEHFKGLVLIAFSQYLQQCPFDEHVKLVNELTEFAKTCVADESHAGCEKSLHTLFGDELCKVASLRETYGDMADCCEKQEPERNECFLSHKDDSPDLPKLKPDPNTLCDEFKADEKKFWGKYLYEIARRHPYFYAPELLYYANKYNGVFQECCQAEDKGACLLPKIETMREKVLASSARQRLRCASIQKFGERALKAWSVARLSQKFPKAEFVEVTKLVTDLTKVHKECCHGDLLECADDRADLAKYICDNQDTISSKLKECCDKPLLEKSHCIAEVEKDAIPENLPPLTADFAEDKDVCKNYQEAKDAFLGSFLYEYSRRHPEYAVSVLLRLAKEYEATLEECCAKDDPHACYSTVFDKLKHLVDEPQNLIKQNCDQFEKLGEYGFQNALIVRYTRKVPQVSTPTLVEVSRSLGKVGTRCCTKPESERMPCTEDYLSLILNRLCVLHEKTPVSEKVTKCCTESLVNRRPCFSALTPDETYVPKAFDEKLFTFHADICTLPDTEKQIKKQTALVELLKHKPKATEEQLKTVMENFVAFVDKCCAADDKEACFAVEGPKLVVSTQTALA

O=C(O)Cn1ccc(C(=O)c2ccc(C(F)(F)F)cc2)c1
inhibition [1]: 47%

O=C(O)Cn1ccc(C(=O)c2cccc3ccccc23)c1
inhibition [1]: 58%
inhibition [2]: 59%

COc1ccc(C(=O)c2cc(C(=O)c3ccccc3)n(CC(=O)O)c2)cc1
inhibition [1]: 93%
inhibition [2]: 51%
inhibition [3]: 13%
Carbonyl group [4]: 4.38 nM/mg
Carbonyl group [5]: 1.7 nM/mg
Carbonyl group [6]: not detectable
Inhibition [7]: 20%
inhibition at 1000 µM [7]: 17%
Inhibition [8]: 41% and 66%
Inhibition [9]: 75% and 100%
Relative florescence [10]: 23.1
Relative florescence [11]: 11.5
Relative florescence [12]: 6.9

Cc1c(C)c2c(c(C)c1O)CCC(C)(C(=O)O)O2 (stereo unspecified) [TROLOX]
inhibition [13]: 12%
Inhibition [7]: 54% and 32%
Carbonyl group [14]: 3.44 nM/mg
Relative florescence [15]: 12.8

O=C(O)Cn1ccc(C(=O)c2ccc(-n3cccc3)cc2)c1
inhibition [1]: 80%
inhibition [2]: 39%
Carbonyl group [16]: not detectable
Carbonyl group [17]: not detectable
Inhibition [7]: 37% and 100%
Inhibition [8]: 65% and 100%
Inhibition [9]: 100%
Relative florescence [15]: 17.4
Relative florescence [11]: 9.8
Relative florescence [12]: 4.7
Carbonyl group [18]: not detectable

O=C(O)Cn1cc(C(=O)c2ccccc2)cc1C(=O)c1ccccc1
inhibition [1]: 82%
inhibition [2]: 62%
inhibition [3]: 27%

O=C(O)Cn1ccc(C(=O)c2ccc(O)cc2)c1
inhibition [1]: 45%

NC(=O)[C@@H]1C[C@]2(NC(=O)NC2=O)c2cc(F)ccc2O1
IC50 [19]: 35 nM

O=C(O)Cn1ccc(C(=O)c2ccc(-c3ccccc3)cc2)c1
inhibition [1]: 76%
inhibition [2]: 37%

O=C(O)Cn1ccc(C(=O)c2ccc3ccccc3c2)c1
inhibition [1]: 79%
inhibition [2]: 72%
inhibition [3]: 49%

O=C(O)Cn1ccc(C(=O)c2ccc3occc3c2)c1
inhibition [1]: 40%

O=C(O)Cn1ccc(C(=O)Cc2ccccc2)c1
inhibition [1]: 29%

O=C(O)Cn1ccc(C(=O)c2ccc(Cl)cc2)c1
inhibition [1]: 41%

O=C(O)Cn1ccc(C(=O)c2ccn(-c3ccccc3)c2)c1
inhibition [1]: 67%
inhibition [2]: 39%
Carbonyl group [20]: 1.55 nM/mg
Carbonyl group [16]: not detectable
Inhibition [7]: 24% and 69%
Carbonyl group [21]: not detectable
Inhibition [9]: 41% and 100%
Relative florescence [15]: 21
Relative florescence [11]: 21
Relative florescence [12]: 16.4

O=C(O)Cn1ccc(C(=O)c2ccc([N+](=O)[O-])cc2)c1
inhibition [1]: 18%

COc1ccc(C(=O)c2ccn(CC(=O)O)c2)cc1
inhibition [1]: 72%
inhibition [2]: 26%

O=C(O)Cn1ccc(C(=O)c2ccc3c(c2)CCO3)c1
inhibition [1]: 42%

O=C(O)Cn1cccc1C(=O)c1ccccc1
inhibition [13]: 36%

O=C(O)Cn1ccc(Cc2ccccc2)c1
inhibition [1]: 9%

Cc1ccc(C(=O)c2ccn(CC(=O)O)c2)cc1
inhibition [1]: 46%

O=C(O)Cn1cc(C(=O)c2ccccc2)c2ccccc21
inhibition [1]: 38%

O=C(O)Cn1ccc(C(=O)c2cccc(Cl)c2)c1
inhibition [1]: 44%

Cn1cc(C(=O)c2ccn(CC(=O)O)c2)c2ccccc21
inhibition [1]: 38%

COc1ccc(C(=O)c2cc(C(=O)c3ccc(OC)cc3)n(CC(=O)O)c2)cc1
IC50 [22]: 2.36 nM
inhibition [1]: 96%
inhibition [2]: 94%
inhibition [3]: 59%
inhibition [23]: 41%
Carbonyl group [20]: 2.52 nM/mg
Carbonyl group [16]: not detectable
Carbonyl group [17]: not detectable
Inhibition [7]: 50%
inhibition at 1000 µM [7]: 38%
Inhibition [8]: 57% and 100%
Inhibition [9]: 100%
Relative florescence [15]: 17.3
Relative florescence [11]: 11.8
Relative florescence [12]: 3.3

O=C(O)Cn1ccc(C(=O)c2ccccc2)c1
inhibition [1]: 27%

CC(C)(C)c1ccc(C(=O)c2ccn(CC(=O)O)c2)cc1
inhibition [1]: 41%
